SMILES strings stand for the structures. Active and inactive are the calls of the source.

Experiment [1] concerns the target Cannabinoid receptor 1 (Homo sapiens) (UniProt P21554). As to the kind of experiment: Displacement of [3H]CP55940 from human CB1R expressed in CHO cell membranes at 100 nM after 60 mins by liquid scintillation spectrometric method. The method in brief: (§1)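 Membranes (50 µg protein) from CHO cells stably expressing human CB1R or CB2R, incubated with 0.7 nM [3H]CP55940 in 50 mM Tris binding buffer with 0.1% BSA, pH 7.4, at 37 °C for 60 min. Vehicle 0.1% DMSO. Ended with ice-cold buffer and vacuum filtration through GF/B filters, then liquid scintillation counting. Specific binding is total minus binding with 1 µM unlabelled CP55940. Six independent experiments, each in duplicate.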

For experiment [2], the target named is Cannabinoid receptor 2 (Homo sapiens) (UniProt P34972). Briefly: Positive allosteric modulation of human CB2R expressed in CHO cell membranes assessed as increase in [3H]CP55940 binding after 60 mins by liquid scintillation spectrometric method. A digest of the protocol: as §1
The target of experiment [3] is Cannabinoid receptor 1 (Homo sapiens) (UniProt P21554). As to the kind of experiment: Positive allosteric modulation of human CB1R expressed in CHO cell membranes assessed as increase in [3H]CP55940 binding at 100 nM after 60 mins by liquid scintillation spectrometric method. A digest of the protocol: as §1
Experiment [4] has the same target. Briefly: Positive allosteric modulation of human CB1R expressed in CHO cell membranes assessed as increase in [3H]CP55940 binding up to 1 uM after 60 mins by liquid scintillation spectrometric method relative to control.
Experiment [5] has the same target. Briefly: Positive allosteric modulation of human CB1R expressed in CHO cell membranes assessed as increase in [3H]CP55940 binding at 10 uM after 60 mins by liquid scintillation spectrometric method.
Experiment [6] has the same target. As to the kind of experiment: Allosteric modulation of human CB1R expressed in CHO cell membranes assessed as effect on CP55940-stimulated [35S]GTPgammaS binding at 100 nM after 90 mins by liquid scintillation counting method. It counts as functional. The method in brief: (§2)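 Membranes (1 mg/ml) from CHO cells stably expressing human CB1R or CB2R. Incubated with 0.1 nM [35S]GTPγS and 30 µM GDP in 50 mM Tris, 10 mM MgCl2, 100 mM NaCl, 0.2 mM EDTA, 1 mM DTT, pH 7.4, 0.1% DMSO, 30 °C for 90 min. Filtered on GF/B; scintillation counting. Duplicates; six experiments for CB1R, twelve for CB2R with CP55940.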
In general terms: GTPγS resists hydrolysis and so accumulates on activated G proteins.

The target in experiment [7] is Cannabinoid receptor 2 (Homo sapiens) (UniProt P34972). Briefly: Positive allosteric modulation of human CB2R expressed in CHO cell membranes assessed as increase in CP55940-stimulated [35S]GTPgammaS binding at 100 nM after 90 mins by liquid scintillation counting method. It is filed as functional. The method in brief: as §2
For experiment [8] the target is unchanged. Briefly: Inhibition of [35S]GTPgammaS binding to human CB2R expressed in CHO cell membranes at 100 nM after 90 mins by liquid scintillation counting method. It is filed as functional. The method in brief: as §2
Experiment [9] shares this target. Briefly: Stimulation of [35S]GTPgammaS binding to human CB2R expressed in CHO cell membranes at 100 nM after 90 mins by liquid scintillation counting method. It is filed as functional. A digest of the protocol:
as §2

The target is the same in experiment [10]. Briefly: Positive allosteric modulation of human CB2R expressed in CHO cell membranes assessed as increase in 2-AG-stimulated [35S]GTPgammaS binding at 100 nM after 90 mins by liquid scintillation counting method. It is filed as functional. The method in brief: as §2
Experiment [11] has the same target. As to the kind of experiment: Positive allosteric modulation of human CB2R expressed in CHO cell membranes assessed as increase in AEA-stimulated [35S]GTPgammaS binding at 100 nM after 90 mins by liquid scintillation counting method. It is filed as functional. The method in brief:
as §2

For experiment [12] the target is unchanged. As to the kind of experiment: Positive allosteric modulation of human CB2R expressed in CHO cell membranes assessed as decrease in [3H]CP55940 dissociation at 100 nM up to 2 hrs by liquid scintillation spectrometric method. A digest of the protocol: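 Human CB2R CHO membranes (50 µg protein) were used for [3H]CP55940 dissociation in Tris buffer with 0.1% BSA, pH 7.4, with or without 100 nM test compound. Dissociation followed 0.5–120 min at 25 °C; filtration and scintillation counting. Nonspecific binding taken with 1 µM unlabelled ligand. Four experiments in duplicate.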

Experiment [13] has as its target T1, Monoglyceride lipase (Homo sapiens) (UniProt Q99685).
T1 sequence (whole entry): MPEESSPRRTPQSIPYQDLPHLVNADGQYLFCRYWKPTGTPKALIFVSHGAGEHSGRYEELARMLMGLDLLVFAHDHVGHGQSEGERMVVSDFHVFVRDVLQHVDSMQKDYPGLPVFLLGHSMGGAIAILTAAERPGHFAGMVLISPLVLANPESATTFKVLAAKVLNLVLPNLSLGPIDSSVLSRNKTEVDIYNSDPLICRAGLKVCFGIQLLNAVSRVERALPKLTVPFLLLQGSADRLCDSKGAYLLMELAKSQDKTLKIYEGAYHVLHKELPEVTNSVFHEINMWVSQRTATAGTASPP
Briefly: Inhibition of recombinant human MAGL at <10 uM using 4-NPA as substrate after 30 mins by colorimetric method. A digest of the protocol:
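Human recombinant MAGL, 11 ng/well, with 100 µM (final) 4-nitrophenylacetate in 10 mM Tris pH 7.2, 1 mM EDTA, 0.1 mg/ml BSA, at room temperature for 30 min. 4-Nitrophenol release read at 405 nm. Controls were no-compound and no-enzyme reactions.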

The subject of experiment [14] is Mus musculus. As to the kind of experiment: Antinociceptive activity in CD-1 albino mouse model of oxaliplatin-induced neuropathic pain assessed as increase in licking latency at 5 to 10 mg/kg, po treated on day 15 post oxaliplatin treatment and measured at 30 to 60 mins post dose by cold plate test. It is filed as functional, organism-based. The method in brief:
(§3)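 Male CD-1 mice (22–25 g) received oxaliplatin 2.4 mg kg-1 i.p. in 5% glucose on days 1-2, 5-9 and 12-14; controls got vehicle. On day 15, a single oral dose in 1% carboxymethylcellulose was given. Cold plate held at 4 °C; latency to first hind-paw licking recorded, 60 s cut-off, at 15, 30, 45, 60 and 75 min. n=16 mice over 2 sets; one-way ANOVA with Bonferroni.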

For experiment [15], the system named is Mus musculus. Briefly: Antinociceptive activity in CD-1 albino mouse model of oxaliplatin-induced neuropathic pain assessed as licking latency time at 20 mg/kg, po treated on day 15 post oxaliplatin treatment and measured up to 15 mins post dose by cold plate test (reference value: 9.7 +/- 0.9 secs). It is filed as functional. A digest of the protocol:
as §3

The test system of experiment [16] is Mus musculus. As to the kind of experiment: Antinociceptive activity in CD-1 albino mouse model of oxaliplatin-induced neuropathic pain assessed as licking latency time at 20 mg/kg, po treated on day 15 post oxaliplatin treatment and measured at 60 mins post dose by cold plate test (reference value: 9.7 +/- 0.9 secs). It counts as functional. The method in brief:
as §3

Experiment [17] relates to Mus musculus. As to the kind of experiment: Antinociceptive activity in CD-1 albino mouse model of oxaliplatin-induced neuropathic pain assessed as increase in licking latency at 1 to 10 mg/kg, po treated 15 mins after MAGL inhibitor trans-(1-(1-(1H-1,2,4-Triazole-1-carbonyl)piperidin-4-yl)-4-benzo[d][1,3]dioxol-5-yl)-3-(4-fluorophenyl)azetidin-2-one treatment on day 15 post oxaliplatin treatment and measured up to 75 mins post dose by cold plate test. It counts as functional. The method in brief:
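Oxaliplatin model in male CD-1 mice: 2.4 mg kg-1 i.p. in 5% glucose on days 1-2, 5-9 and 12-14, tested day 15. MAGL inhibitor F 1 mg kg-1 p.o. was combined with oral test dosing, both in 1% carboxymethylcellulose. Cold plate latency at 4 °C, 60 s cut-off, read 15–75 min after dosing. 16 mice over 2 sets; ANOVA/Bonferroni; synergy by Chou-Talalay combination index.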

The test system of experiment [18] is Mus musculus. As to the kind of experiment: Antinociceptive activity in CD-1 albino mouse model of oxaliplatin-induced neuropathic pain assessed as increase in licking latency at 20 mg/kg, po treated 15 mins after CB1R antagonist SR141716A treatment on day 15 post oxaliplatin treatment and measured up to 75 mins post dose by cold plate test. It is filed as functional, organism-based. A digest of the protocol: (§4)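 Male CD-1 mice on day 15 after oxaliplatin (2.4 mg kg-1 i.p., days 1-2, 5-9, 12-14) received the selective antagonist i.p., then the oral test dose. Cold plate at 4 °C with 60 s cut-off, licking latency read 15, 30, 45, 60 and 75 min post dose. 16 mice in 2 sets; ANOVA with Bonferroni.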

For experiment [19], the system named is Mus musculus. As to the kind of experiment: Antinociceptive activity in CD-1 albino mouse model of oxaliplatin-induced neuropathic pain assessed as increase in licking latency at 20 mg/kg, po treated 15 mins after CB2R antagonist SR144528 treatment on day 15 post oxaliplatin treatment and measured up to 75 mins post dose by cold plate test. It is filed as functional, organism-based. The method in brief: as §4

Cannabinoid receptor 1 (Homo sapiens), sequence (P21554 whole entry): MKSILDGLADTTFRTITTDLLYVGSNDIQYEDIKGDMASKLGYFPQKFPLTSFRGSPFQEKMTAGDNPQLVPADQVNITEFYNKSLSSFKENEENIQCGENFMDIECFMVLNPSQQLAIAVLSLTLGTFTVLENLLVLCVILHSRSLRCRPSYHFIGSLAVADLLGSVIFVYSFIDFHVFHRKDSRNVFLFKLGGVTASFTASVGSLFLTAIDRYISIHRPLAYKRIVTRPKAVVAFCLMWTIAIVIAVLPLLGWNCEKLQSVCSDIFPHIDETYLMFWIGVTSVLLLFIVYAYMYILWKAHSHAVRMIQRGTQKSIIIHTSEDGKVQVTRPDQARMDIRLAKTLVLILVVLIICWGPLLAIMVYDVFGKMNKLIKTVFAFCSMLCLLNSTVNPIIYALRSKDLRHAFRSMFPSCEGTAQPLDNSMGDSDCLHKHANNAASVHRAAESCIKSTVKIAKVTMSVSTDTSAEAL
Cannabinoid receptor 2 (Homo sapiens), sequence (P34972 whole entry): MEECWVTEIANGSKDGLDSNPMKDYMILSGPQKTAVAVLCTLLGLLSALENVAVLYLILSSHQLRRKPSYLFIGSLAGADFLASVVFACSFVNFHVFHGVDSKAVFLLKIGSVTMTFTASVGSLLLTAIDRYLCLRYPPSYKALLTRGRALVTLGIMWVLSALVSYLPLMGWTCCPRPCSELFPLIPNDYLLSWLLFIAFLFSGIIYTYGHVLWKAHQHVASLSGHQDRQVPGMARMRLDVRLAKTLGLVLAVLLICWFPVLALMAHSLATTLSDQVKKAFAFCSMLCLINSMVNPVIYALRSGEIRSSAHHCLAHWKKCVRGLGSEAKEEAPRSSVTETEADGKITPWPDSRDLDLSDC

`Cc1ccn(Cc2ccc(F)cc2)c(=O)c1NC(=O)C1CCCCCC1`: in [1], the inhibition result was “Active”. For the same compound, in experiment [2], the outcome was inactive.

Turning to `Cc1c(Cl)cc(NC(=O)C2CCCCCC2)c(=O)n1Cc1ccc(F)cc1`, the inhibition entry in [1] was “Active”. Also, the outcome in [2] was inactive.

For `Cc1c(Br)cc(NC(=O)C2CCCCCC2)c(=O)n1Cc1ccc(F)cc1`, the outcome in [3] was Active. Moreover, the result in [2] was inactive.

On to `Cc1c(-c2ccccc2)cn(Cc2ccc(F)cc2)c(=O)c1NC(=O)C1CCCCCC1`, for which the outcome in [3] was Active. Besides, the result in [2] was inactive.

As for `Cc1c(Br)c[nH]c(=O)c1NC(=O)C1CCCCCC1`, the inhibition entry in experiment [1] was “Active”. For the same compound, the result in experiment [2] was inactive.

Turning to `Cc1c(-c2ccccc2)cc(NC(=O)C2CCCCCC2)c(=O)n1Cc1ccc(F)cc1`, the outcome in experiment [3] was Active. Moreover, the result in [2] was inactive.

Take `O=C(Nc1c(O)c(Br)cn(Cc2ccc(F)cc2)c1=O)C1CCCCCC1`: the outcome in [3] and in experiment [2] was Active.

With `COc1ccc(-c2cc(NC(=O)C3CCCCCC3)c(=O)n(Cc3ccc(F)cc3)c2C)cc1`, in [3], the result was Active. In addition, the outcome in experiment [2] was inactive.

On to `Cc1c(Br)cn(Cc2ccc(F)cc2)c(=O)c1NC(=O)C1CCCCCC1`, for which the outcome (in [3]; in experiment [2]; in [7]; in experiment [10]; in experiment [12]; in the experiment with Mus musculus [14]) was Active. Further, the result in the experiment with Mus musculus [18] was Active. Further, the Activity in experiment [4] was 40%. Further, the result (in experiment [5]; in experiment [6]; in [9]; in experiment [11]; with Mus musculus [19]) was inactive. Also, the inhibition result in experiment [8] and in experiment [13] was “inactive” in each case. The Time worked out at 0.5 min in the experiment with Mus musculus [15] and 0.75 min in the experiment on Mus musculus [16]. In the experiment on Mus musculus [17], the CI was 0.2012.

As to `Cc1c(F)cc(NC(=O)C2CCCCCC2)c(=O)n1Cc1ccc(F)cc1`, the outcome in [3] was Active. The result in experiment [2] was inactive.

Turning to `Cc1ccc(NC(=O)C2CCCCCC2)c(=O)n1Cc1ccc(F)cc1`, in experiment [1], the inhibition result is “Active”. The result in experiment [2] was inactive.

As for `COc1ccc(-c2cn(Cc3ccc(F)cc3)c(=O)c(NC(=O)C3CCCCCC3)c2C)cc1`, the result in experiment [3] was Active. In [2], the result was inactive.

As for `Cc1c(Cl)cn(Cc2ccc(F)cc2)c(=O)c1NC(=O)C1CCCCCC1`, in experiment [3], the result was Active. The outcome in experiment [2] was inactive.

Source of the values: ChEMBL document CHEMBL4308840, “Identification of the First Synthetic Allosteric Modulator of the CB2 Receptors and Evidence of Its Efficacy for Neuropathic Pain Relief” (2018).
